8 compounds from ChEMBL document CHEMBL1141308, “The ansacarbamitocins: polar ansamitocin derivatives” (J Nat Prod, 2007) can be followed below.

Structures are written as SMILES. Calls of active or inactive are those of the source. The calls are words filed in the database; no cut-off is given here.

The subject of one experiment is Septoria. Briefly: Antifungal activity against Septoria tritici at 25 ug/mL. It counts as functional. The procedure, abridged: (§1)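 In vitro antifungal screening assay against the named Septoria species, testing purified compounds at a single concentration of 25 µg/mL.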
Experiment [1] is described as follows: Antifungal activity against Septoria nodorum at 25 ug/mL. The format is functional. Put shortly: as §1

With `CNC(=O)O[C@H]1CC(=O)N([C@H]2O[C@@H](CO)[C@H](O)[C@@H](O)[C@@H]2O)c2cc(cc(O)c2Cl)C/C(C)=C/C=C/[C@@H](OC)[C@@]2(O)C[C@H](OC(=O)N2)[C@@H](C)[C@H]2O[C@@]12C`, the outcome (with Septoria; in experiment [1]) was inactive.

For `CNC(=O)O[C@H]1CC(=O)N([C@H]2O[C@@H](COC(C)=O)[C@H](OC(N)=O)[C@@H](OC)[C@@H]2O)c2cc(cc(O)c2Cl)C/C(C)=C/C=C/[C@@H](OC)[C@@]2(O)C[C@H](OC(=O)N2)[C@@H](C)[C@H]2O[C@@]12C`, the result (in the experiment with Septoria; in experiment [1]) was inactive.

On to `CNC(=O)O[C@H]1CC(=O)N([C@H]2O[C@@H](COC(C)=O)[C@H](OC(N)=O)[C@@H](OC)[C@@H]2O)c2cc(cc(O)c2Cl)C/C(C)=C/C=C/[C@@H](OC)[C@@]2(O)C[C@H](OC(=O)N2)[C@@H](C)/C=C/1C`, for which the result (in the experiment on Septoria; in experiment [1]) was inactive.

Turning to `CNC(=O)O[C@H]1CC(=O)N([C@H]2O[C@@H](CO)[C@H](OC(N)=O)[C@@H](O)[C@@H]2O)c2cc(cc(O)c2Cl)C/C(C)=C/C=C/[C@@H](OC)[C@@]2(O)C[C@H](OC(=O)N2)[C@@H](C)[C@H]2O[C@@]12C`, the outcome (in the experiment on Septoria; in experiment [1]) was inactive.

With `CNC(=O)O[C@H]1CC(=O)N([C@H]2O[C@@H](COC(C)=O)[C@H](OC(N)=O)[C@@H](O)[C@@H]2O)c2cc(cc(O)c2Cl)C/C(C)=C/C=C/[C@@H](OC)[C@@]2(O)C[C@H](OC(=O)N2)[C@@H](C)[C@H]2O[C@@]12C`, the result (with Septoria; in experiment [1]) was inactive.

Turning to `CNC(=O)O[C@H]1CC(=O)N([C@H]2O[C@@H](COC(C)=O)[C@H](OC(N)=O)[C@@H](O)[C@@H]2O)c2cc(cc(O)c2Cl)C/C(C)=C/C=C/[C@@H](OC)[C@@]2(O)C[C@H](OC(=O)N2)[C@@H](C)/C=C/1C`, the result (in the experiment with Septoria; in experiment [1]) was inactive.

Turning to `CNC(=O)O[C@H]1CC(=O)N([C@H]2O[C@@H](CO)[C@H](O)[C@@H](OC)[C@@H]2O)c2cc(cc(O)c2Cl)C/C(C)=C/C=C/[C@@H](OC)[C@@]2(O)C[C@H](OC(=O)N2)[C@@H](C)[C@H]2O[C@@]12C`, the result (in the experiment with Septoria; in experiment [1]) was inactive.

As for `CNC(=O)O[C@H]1CC(=O)N([C@H]2O[C@@H](CO)[C@H](OC(N)=O)[C@@H](OC)[C@@H]2O)c2cc(cc(O)c2Cl)C/C(C)=C/C=C/[C@@H](OC)[C@@]2(O)C[C@H](OC(=O)N2)[C@@H](C)[C@H]2O[C@@]12C`, the result (in the experiment with Septoria; in experiment [1]) was inactive.
